{"source": "paper PMC5361402", "about": "(Diabetes, 2014)", "key": {"[1]": {"settings": "cited from earlier work"}, "[2]": {"system": "patients with type 1 and type 2 diabetes", "settings": "phase II, patients previously treated with other basal insulins; cited from earlier work"}, "[3]": {"settings": "cited from earlier work", "remark": "listed apart in the source"}, "[4]": {"experiment": "Plasma insulin / serum LY concentrations and organ extraction during the clamp", "format": "in vivo, dog"}, "conscious dogs": {"system": "conscious dogs", "experiment": "Euglycemic clamp with tracer and hepatic balance measurements in conscious dogs", "format": "in vivo, dog", "settings": "control group (regular human insulin 0.11 nmol/kg/h iv, n=6)", "procedure,_shortened": "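Conscious dogs had 30 min of basal sampling (90–120 min), then a 5-h euglycemic clamp (120–420 min). Somatostatin and regular human insulin (no priming dose) were given by peripheral vein, glucagon intraportally at basal 0.5 ng ⋅ kg−1 ⋅ min−1, and glucose infused to hold euglycemia. [3H]glucose tracer; Ra from Mari circulatory model; hepatic organ-balance calculations; triglycerides assayed spectrophotometrically; n = 6.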"}, "[5]": {"settings": "regular insulin 0.11 nmol/kg/h iv during the clamp, dog"}}, "data": [{"substance": "insulin degludec", "values": [{"measurement": "T1/2 relative to that of glargine", "setting": "[1]", "value": "approximately two times"}]}, {"substance": "insulin glargine", "values": [{"measurement": "Body weight change", "setting": "[2]", "value": "modest weight gain"}]}, {"substance": "insulin: endogenously secreted insulin to which the liver is exposed", "values": [{"measurement": "Hepatic extraction of the insulin to which the liver is exposed", "setting": "[3]", "value": "50–60%"}]}, {"substance": "regular insulin: regular human insulin infused via peripheral vein in the control group", "values": [{"measurement": "Portal vein insulin concentration during the clamp", "setting": "[4]; control group (regular human insulin 0.11 nmol/kg/h iv, n=6)", "value": "~ 50 % of basal"}, {"measurement": "Fractional hepatic extraction", "setting": "[4]; [5]", "value": "50 ± 3", "unit": "%"}, {"measurement": "Fractional renal extraction", "setting": "[4]; [5]", "value": "61 ± 3", "unit": "%"}, {"measurement": "Change from baseline in net hepatic glucose balance by 420 min", "setting": "conscious dogs", "value": "10.3 ± 1.4", "unit": "µmol ⋅ kg^-1 ⋅ min^−1"}, {"measurement": "Fall of arterial plasma triglyceride concentration below baseline by 420 min", "setting": "conscious dogs", "value": "~ 40%"}, {"measurement": "Increase in non-HGU over the basal rate in the final hour", "setting": "conscious dogs", "value": "11.1 ± 4.5", "unit": "µmol ⋅ kg^−1 ⋅ min^−1"}, {"measurement": "Time to NEFA nadir after the start of the clamp period", "setting": "conscious dogs", "value": "≤ 90", "unit": "min"}, {"measurement": "Nadir of NEFA concentrations", "setting": "conscious dogs; arterial plasma", "value": "271 ± 57", "unit": "µmol/L"}, {"measurement": "Fall from basal in endogenous glucose Ra by the final hour", "setting": "conscious dogs; tracer-determined", "value": "8.9 ± 1.9", "unit": "µmol ⋅ kg^−1 ⋅ min^−1"}]}]}
